The values below come from ChEMBL document CHEMBL4130446, “Environmentally Friendly Procedure Based on Supercritical Fluid Chromatography and Tandem Mass Spectrometry Molecular Networking for the Discovery of Potent Antiviral Compounds from Euphorbia semiperfoliata” (J Nat Prod, 2017).

The subject of series [1] is Human immunodeficiency virus. The experiment in a line: Antiviral activity against HIV NL4.3 harboring renilla luciferase infected in human MT2 cells pretreated for 2 hrs followed by viral infection measured after 48 to 96 hrs post infection by luciferase reporter gene assay. The format is functional, organism-based. Conditions: Human immunodeficiency virus 1, NL4.3, MT2. In outline:
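Recombinant NL4.3-Ren virus assay in MT-2 cells. EC50 is given in μM unless stated otherwise.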
On the technique in general: Reporter assays use an easily measured gene product as a stand-in for the process of interest.

A short description of series [2]: Cytotoxicity against human MT2 cells by Celltiter-Glo assay. The format is cell-based. (In ATP-based viability assays light output follows the ATP content of the culture.)
Series [3] can be described thus: Selectivity index, ratio of CC50 for human MT2 cells to EC50 for HIV NL4.3 harboring renilla luciferase infected in human MT2 cells. The format is toxicity, cell-based. Conditions: read-out: Ratio CC50/EC50. In outline:
(§1)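 Selectivity index is CC50 divided by EC50: Vero CC50 over CHIKV EC50, or MT-2 CC50 over NL4.3-Ren EC50 (HIV). Inputs are in μM unless stated otherwise.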

In the next series the test system is Chikungunya virus. The experiment in a line: Antiviral activity against Chikungunya virus Indian ocean strain 899 infected in African green monkey Vero cells assessed as reduction in virus-induced cytopathic effect by MTS assay. The series is classed as functional, organism-based. Conditions: Indian ocean 899, Vero. A general note: Protection from cytopathic effect is a common read-out in antiviral testing.

Series [4] can be described thus: Cytotoxicity against African green monkey Vero cells assessed as morphological changes by microscopic method. The settings on record: chlorocebus sabaeus. The format is cell-based.
Series [5] is described as follows: Selectivity index, ratio of CC50 for African green monkey Vero cells to EC50 for Chikungunya virus Indian ocean strain 899 infected in African green monkey Vero cells. The format is toxicity. The settings on record: read-out: Ratio CC50/EC50. In outline:
as §1

Broadly, the EC50 is the concentration needed to bring the measured effect to its halfway point. What is called CC50 is the concentration that lowers cell viability or growth by half. Take `C/C=C(\C)C(=O)O[C@@H]1[C@@H](C)[C@]2(O)[C@@H]3C=C(C)C(=O)[C@@H]3CC(CO)=C[C@H]2[C@@H]2C(C)(C)[C@]12OC(=O)C(C)C`: the EC50 in series [1] came to 4.19 µM; in the series on Chikungunya virus it was 17 µM. In addition, the CC50 in series [2] was above 50 µM; in series [4], 116 µM. The selectivity ratio in series [3] is above 12; in series [5] it was 7.

Turning to `C/C=C(\C)C(=O)O[C@@H]1[C@@H](C)[C@]2(O)[C@@H]3C=C(C)C(=O)[C@H]3CC(CO)=C[C@H]2[C@@H]2C(C)(C)[C@]12OC(=O)C(C)C`, the EC50 in series [1] was determined as 0.013 µM; with Chikungunya virus, 1 µM. For the same compound, the CC50 was above 50 µM in series [2] and 20 µM in series [4]. Besides, the selectivity ratio in series [3] is above 3920; in series [5], 25.

Consider `C/C=C(\C)C(=O)O[C@@H]1[C@@H](C)[C@]2(O)[C@@H]3C=C(C)C(=O)[C@H]3CC(C)=C[C@H]2[C@@H]2C(C)(C)[C@]12OC(=O)C(C)C`, for which the results for the CC50 in series [2] and in series [4] were above 50 µM and 154 µM, respectively.

For the compound `C=C1[C@H](OC(C)=O)[C@@H](OC(C)=O)[C@@H](OC(C)=O)C(C)(C)/C=C/[C@@H](C)C(=O)[C@@]2(OC(C)=O)C[C@@](C)(OC(C)=O)[C@H](OC(C)=O)[C@@H]2[C@H]1OC(C)=O`, the EC50 in the series with Chikungunya virus was determined as 13.8 µM. In series [4], the CC50 is above 144 µM. Further, the selectivity ratio in series [5] is above 10.

Regarding `CC(=O)O[C@@H]1[C@@H](C)[C@]2(O)[C@@H]3C=C(C)C(=O)[C@H]3CC(CO)=C[C@H]2[C@@H]2C(C)(C)[C@]12OC(=O)C(C)C`, the concentration for a half-maximal effect (EC50) was determined as 0.054 µM in series [1] and 0.44 µM with Chikungunya virus. Besides, the figures for the CC50 in series [2] and in series [4] were above 50 µM and 172 µM, respectively. The selectivity ratio is above 919 in series [3] and 390 in series [5].

`C=C1[C@H](OC(C)=O)[C@@H](O)[C@@H](OC(C)=O)C(C)(C)/C=C/[C@@H](C)C(=O)[C@@]2(OC(C)=O)C[C@@](C)(OC(C)=O)[C@H](OC(C)=O)[C@@H]2[C@H]1OC(C)=O`: the EC50 in the series on Chikungunya virus is above 153 µM.

With `CCCCCCCCCCCCCC(=O)O[C@@H]1[C@@H](C)[C@@]2(O)[C@@H](C=C(CO)C[C@]3(O)C(=O)C(C)=C[C@@H]23)[C@@H]2C(C)(C)[C@]12OC(C)=O` [PHORBOL MYRISTATE ACETATE], the selectivity ratio in series [5] stood at 1960.

Take `CC(=O)O[C@@]12C[C@@H](C)[C@@]3(O)[C@@H](C=C(CO)C[C@]4(O)C(=O)C(C)=C[C@@H]34)[C@@H]1C2(C)C` [PROSTRATIN]: the EC50 in series [1] came out at 0.226 µM. The compound also gave a CC50 in series [2] above 50 µM. For the same compound, the selectivity ratio was above 22 in series [3] and 30 in series [5].
